# SENP1 inh = human SENP1 catalytic domain inhibitors, primary screen, biochemical, FRET, uHTS; Sentrin-specific protease 1 (Homo sapiens), Q9P0U3; recombinant SENP1 catalytic domain, CyPet-SUMO1-YPet FRET cleavage; inhibition, % at 10 µM; 360,000 compounds, 0.21% hits;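 active = inhibition at least 30% at 10 µM, raw YFP signal under a set limit, fluorescence ratio 0.5 to 1.5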;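 also: 0% = enzyme with DMSO and 100% = no enzyme wells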
# Target sequence (Q9P0U3 419-644 limits assumed): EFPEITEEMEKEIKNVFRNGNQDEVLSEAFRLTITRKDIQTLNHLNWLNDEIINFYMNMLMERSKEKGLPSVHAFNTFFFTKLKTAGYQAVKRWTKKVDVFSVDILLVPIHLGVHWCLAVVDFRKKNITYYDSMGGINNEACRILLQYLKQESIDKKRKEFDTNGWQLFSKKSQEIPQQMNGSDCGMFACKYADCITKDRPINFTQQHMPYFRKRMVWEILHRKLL
#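 Material: hSENP1 catalytic domain, recombinant; medium: Tris pH 8 with BME, BSA, NP40 and catalase; compound: single concentration of 10 µM compound, 0.5% DMSO final; technique: FRET read of cyan and yellow fluorescence; timing: 50 min enzyme reaction, room temperature, light-protected; reagent: SFCypet-SUMO1-SFYpet substrate at 25 nM; control set: no-enzyme low, enzyme-DMSO high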
# SENP6 inh = SENP6 protease inhibitors, primary screen, biochemical, luminescence, uHTS; inhibition, % at 10 µM; 330,000 compounds, 1.8% hits; Recombinant SENP6 catalytic domain, aminoluciferin luminescence; Sentrin-specific protease 6 (Homo sapiens), Q9GZR1; AID 2599, 2010;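 active = inhibition above about 50% at the single tested dose, limit read from the data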;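 also: plate controls were DMSO wells with enzyme for no effect and DMSO wells lacking enzyme for full effect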
# SENP8 block-1 = SENP8 protease inhibitors, primary screen, biochemical, luminescence; Sentrin-specific protease 8 (Homo sapiens), Q96LD8; purified SENP8, Z-RLRGG-aminoluciferin cleavage; inhibition, % at 10 µM; 330,000 compounds, 1.2% hits; AID 2540, 2010; in the data active = inhibition above about 50%
# Target sequence (Q96LD8 whole entry, looked up): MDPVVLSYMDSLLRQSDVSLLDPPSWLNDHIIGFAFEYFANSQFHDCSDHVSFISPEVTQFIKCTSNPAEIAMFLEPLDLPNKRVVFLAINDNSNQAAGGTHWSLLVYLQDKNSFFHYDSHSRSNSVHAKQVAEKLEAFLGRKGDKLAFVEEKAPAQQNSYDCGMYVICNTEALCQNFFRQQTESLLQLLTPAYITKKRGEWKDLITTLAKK
# SENP7 block = SENP7 protease inhibitors, primary screen, biochemical, luminescence, uHTS; Sentrin-specific protease 7 (Homo sapiens), Q9BQF6; recombinant SENP7, Z-RLRGG-aminoluciferin luminescence, 40 min; inhibition, % at 5 µM; 330,000 compounds, 1.5% hits; AID 434973, 2010;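 active = inhibition above about 50% at the single test dose, limit read from the data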;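 also: plate controls were DMSO with enzyme for no effect and no enzyme buffer wells for full effect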
# SENP8 block-2 = human SENP8 protease inhibitors, primary screen, biochemical, fluorescence, Nedd8 protein substrate, uHTS. inhibition, % at 20 µM. Sentrin-specific protease 8 (Homo sapiens), Q96LD8. recombinant SENP8. 360,000 compounds, 0.64% hits; in the data active = inhibition mostly above about 40%, no sharp cut-off; inactive = mostly below about 27%
# SENP8 confirm = SENP8 protease inhibitors, retest, confirmation, biochemical, luminescence, single concentration | AID 488912, 2010 | shares compounds with SENP7 block | 6,200 compounds, 40% hits | inhibition, % at 12.5 µM | Recombinant SENP8, Z-RLRGG-aminoluciferin luminescence, 60 min;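 active = mean inhibition across replicates above about 50%, limit read from the data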
# SENP6 confirm = SENP6 protease inhibitors, confirmation, biochemical, luminescence, single concentration; recombinant SENP6, Z-RLRGG-aminoluciferin luminescence; inhibition, % at 12.5 µM; shares compounds with SENP7 block; AID 488915, 2010; 6,200 compounds, 58% hits
# SENP7 confirm = SENP7 protease inhibitors, retest, confirmation, biochemical, luminescence, single concentration; shares compounds with SENP7 block; recombinant SENP7, Z-RLRGG-aminoluciferin luminescence, 40 min; inhibition, % at 12.5 µM; 6,200 compounds, 69% hits; AID 488917, 2010
# Casp3 select = caspase-3 protease inhibitors, confirmation, selectivity assay for SENP inhibitor project, biochemical, single concentration; shares compounds with SENP7 block; purified caspase-3, Z-DEVD-aminoluciferin luminescence, 60 min; inhibition, % at 12.5 µM; 6,200 compounds, 60% hits; AID 488918, 2010;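 active = mean inhibition above about 50%, limit read from the data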;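 also: plate controls were enzyme with DMSO for no effect and wells without caspase-3 for full effect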
# Luc interf = counter-screen for SENP inhibitors: luminescence interference; inhibition, % at 12.5 µM; shares compounds with SENP7 block; 6,200 compounds, 39% hits; Pre-incubated SENP8/Z-RLRGG-aminoluciferin, luciferase luminescence interference; AID 488919;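 active = mean inhibition above about 50% when retested at one dose, limit read from the data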;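 also: plate controls were DMSO wells with completed reaction for no effect and substrate without enzyme for full effect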
# Starred values were filed as active, the others as inactive; i = inactive; / = not tested or not shown. Shown are actives, neighbours in structure and some others; about 2.5% of the full set was active somewhere.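 The calls were made as follows, unless noted: active = mean inhibition above about 50% in the one-dose retest (limit read from the data); inactive = the rest.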
SMILES,SENP1 inh,SENP6 inh,SENP8 block-1,SENP7 block,SENP8 block-2,SENP8 confirm,SENP6 confirm,SENP7 confirm,Casp3 select,Luc interf
O=C(/C=C/c1ccc2c(c1)OCO2)Nc1ccc(Cl)cn1,-1,4,-2,54*,-373,-27,-17,9,6,-3
CCC(NC(=O)c1ccc2nc(Cc3ccc(OC)cc3)oc2c1)c1ccncc1 (stereo not given),2,-2,-5,-9,13,/,/,/,/,/
COC(=O)c1ccc(Cn2cc([N+](=O)[O-])cn2)cc1,0,-8,-4,8,2,/,/,/,/,/
N/C(=N\OC(=O)/C=C/c1ccccc1)c1ccccn1,4,95*,88*,96*,-2,89*,90*,100*,94*,93*
O=C(Nc1nc2cc3c(cc2s1)OCCO3)C1CCCCC1,0,27,-3,19,8,/,/,/,/,/
Oc1[nH]c2ccccc2c1N=Nc1nncc2ccccc12,0,72*,42,74*,-35,49,48,72*,76*,58*
CN(C(=O)c1ccc(NC(=O)Cc2ccccc2)cc1)c1ccccc1,1,54*,41,61*,8,37,39,74*,65*,59*
COc1ccccc1Nc1c([N+](=O)[O-])cc(C)cc1[N+](=O)[O-],3,-3,-8,-2,25,/,/,/,/,/
Oc1cccc(N2Cc3ccccc3C2)c1,7,17,-8,4,10,/,/,/,/,/
COc1cc(/C=N/NC(=O)c2cccs2)ccc1O,3,20,-1,6,35,/,/,/,/,/
COc1cccc(-c2noc(-c3ccc4c(c3)OCO4)n2)c1,11,92*,89*,101*,-10,90*,88*,95*,92*,14
Cc1nc(Nc2ccccc2)sc1-c1ccccc1,3,90*,82*,90*,-110,94*,94*,100*,71*,38
N#Cc1c(C(F)(F)F)cc(-c2ccccc2)[nH]c1=O,-112,-3,-6,0,-288,/,/,/,/,/
N/C(=N\OC(=O)c1ccc(Cl)cc1Cl)c1ccccn1,1,99*,96*,99*,15,97*,98*,102*,98*,95*
CC(C)c1cc(C(=O)OCC(=O)NC2CCS(=O)(=O)C2)c(O)c(C(C)C)c1 (stereo not given),2,/,/,/,-20,/,/,/,/,/
O=C(Nc1nc2c(F)cccc2s1)c1ccco1,2,81*,74*,76*,-43,80*,77*,94*,84*,25
Cc1cccc(-n2ccc(=O)c(C(=O)Nc3ccc(S(=O)(=O)Nc4nccc(C)n4)cc3)n2)c1,-1,3,5,1,14,/,/,/,/,/
COc1ccc(C(=O)Nc2sc3c(c2C(=O)O)CC(C)(C)OC3)cc1,3,63*,44,43,-278,8,56*,0,50*,2
O=c1c2ccccc2nc2n1CCc1c-2[nH]c2ccccc12,-2,64*,48,89*,-378,33,29,28,25,19
CCOc1ccc2nc(C(C)O)[nH]c2c1 (stereo not given),1,-2,-2,3,-5,/,/,/,/,/
O=C(Nc1ccc2c(c1)OCO2)OCc1ccccc1,1,-22,38,60*,15,52*,51*,82*,53*,34
COc1ccccc1N1CCN(c2ccc(-c3ccccc3)nn2)CC1,-1,94*,95*,-3,13,79*,89*,98*,90*,22
N/C(=N\OC(=O)c1ccc2ccccc2c1)c1cccc([N+](=O)[O-])c1,4,1,-13,16,7,/,/,/,/,/
Cc1nn(Cc2ccccc2Cl)c(C)c1C(=O)NCCN1C(=O)S/C(=C\c2ccccc2)C1=O,1,-9,-2,66*,7,-11,-4,-2,-2,-8
Cc1cc(/C=C2\SC(=O)N(C)C2=O)c(C)n1-c1ccc(O)cc1,-28,61*,16,-1,-93,74*,72*,84*,30,69*
SMILES,SENP1 inh,SENP6 inh,SENP8 block-1,SENP7 block,SENP8 block-2,SENP8 confirm,SENP6 confirm,SENP7 confirm,Casp3 select,Luc interf
N#CC(C#N)=Cc1c[nH]c(=O)c(C#N)c1Nc1ccccc1,-34,1,0,4,-422,/,/,/,/,/
COc1cccc(-c2nnc(-c3ccco3)o2)c1,-1,67*,49,55*,-111,58*,56*,87*,80*,65*
COc1ccc2cc(-c3ccn[nH]3)ccc2c1,0,66*,45,59*,4,32,53*,84*,45,64*
CCOC(=O)NN1C(=O)c2ccccc2NC1c1cccs1 (stereo not given),0,7,4,8,-306,/,/,/,/,/
CCc1ccc(NC(=O)Nc2cccc(OC)c2)cc1,1,2,53*,56*,10,21,51*,82*,48,59*
O=[N+]([O-])c1ccc(N/N=C/c2cccc(O)c2O)cc1,-25,78*,59*,39,-57,39,46,84*,37,68*
CCc1cccc(NC(=O)c2cnn(-c3ccccc3)c2C)c1,1,90*,83*,85*,11,2,87*,98*,81*,81*
O=C(N/N=C/c1ccc2c(c1)OCO2)c1ccccn1,1,80*,70*,92*,-87,4,68*,90*,85*,33
Cc1ccc2nc(NC(=S)NC(=O)c3ccc(OC(C)C)cc3)sc2c1,1,-6,1,-9,13,/,/,/,/,/
O=C1c2ccccc2-c2nnc(-c3ccccc3)cc21,1,99*,96*,99*,37,6,38,44,29,10
NC(=O)c1c(-c2ccccc2)oc2ccc(O)cc12,0,-6,-1,-4,-132,/,/,/,/,/

# Screening results from PubChem BioAssay.
